# Reference: ChEMBL document CHEMBL1130247, “Antirhino/enteroviral vinylacetylene benzimidazoles: a study of their activity and oral plasma levels in mice” (J Med Chem, 1997)
# What was measured:
# [1] = Oral plasma concentration in mice at 100 mg/kg dosage within 4-hr time frame.; type: ADME, organism-based; set-up: route oral, dose 100 mg/kg; conditions: mouse
# [2] = Antiviral activity against human rhinovirus 14 (HRV-14) using CPE/XTT assay in human tumor cell lines.; type: organism-based, human rhinovirus type 14; conditions: read-out: TC50 (the source's name)
# How it was run: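 Cytopathic-effect assay run by an earlier published method, except that surviving host cells were quantified with XTT substrate instead of crystal violet staining.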
# rhinovirus B14 = experiment: Antiviral activity against human rhinovirus 14 using plaque reduction assay in HeLa cell lines; type: functional, organism-based, human rhinovirus type 14; conditions: Rhinovirus B
# Human rhinovirus sp. [3] = experiment: Antiviral activity against human rhinovirus 2; type: functional, organism-based
# Human rhinovirus sp. [4] = experiment: Antiviral activity against human rhinovirus 1A; type: functional, organism-based
# Coxsackievirus [5] = experiment: Antiviral activity against coxsackie virus B3; type: functional, organism-based
# How it was run: (§1)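 HeLa monolayers in MEM with 5% FBS and 10 mM MgSO4, infected with virus for 1–2 h at room temperature. Overlay of 1.5% agarose mixed 1:1 with 2× MEM (2% FBS) holding graded compound concentrations, diluted in DMSO from a 20 mg/mL stock. Incubated at 37 °C until DMSO-control plaques reached optimal size. Formalin-fixed, crystal violet-stained, plaques counted in duplicate wells. IC50 by Reed–Muench.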
# Enterovirus C = experiment: Antiviral activity against poliovirus 1; type: functional, organism-based; how it was run: as §1
# Human rhinovirus sp. [6] = experiment: Antiviral activity against human rhinovirus 16; type: functional, organism-based
# Coxsackievirus [7] = experiment: Antiviral activity against coxsackie virus A21M; type: functional, organism-based
# Coxsackievirus [8] = experiment: Antiviral activity against coxsackie virus A21; type: functional, organism-based; how it was run: as §1
# [9] = Oral bioavailability in monkey; type: ADME, organism-based; conditions: primates, in vivo
# HeLa = experiment: Antiviral activity against poliovirus 1 using PV-1 plaque reduction assay in HeLa cell lines; type: functional, cell-based; conditions: Homo sapiens; how it was run: as §1
Compound,Cmax [1],CC50 [2],IC50 (rhinovirus B14),IC50 (Human rhinovirus sp. [3]),IC50 (Human rhinovirus sp. [4]),IC50 (Coxsackievirus [5]),IC50 (Enterovirus C),IC50 (Human rhinovirus sp. [6]),"IC50 (Coxsackievirus [7]; Coxsackievirus, read-out: IC50)",IC50 (Coxsackievirus [8]),bioavailability [9],IC50 (Coxsackievirus [7]),IC50 (HeLa)
C#C/C=C(\c1ccccc1)c1ccc2nc(N)n(S(=O)(=O)C(C)C)c2c1F,520 ng/mL,57 µg/mL,2.8 µg/mL,–,–,–,–,–,–,–,–,–,–
C#C/C=C(\c1ccc(N(C)C)cc1)c1ccc2nc(N)n(S(=O)(=O)C(C)C)c2c1,210 ng/mL,5.3 µg/mL,0.117 µg/mL,0.06 µg/mL,0.048 µg/mL,0.06 µg/mL,0.059 µg/mL,0.08 µg/mL,0.13 µg/mL,0.14 µg/mL,–,–,–
C#C/C=C(\c1ccc(OC)c(F)c1)c1ccc2nc(N)n(S(=O)(=O)C(C)C)c2c1,9200 ng/mL,5.5 µg/mL,0.061 µg/mL,0.054 µg/mL,0.049 µg/mL,0.035 µg/mL,0.016 µg/mL,0.06 µg/mL,0.029 µg/mL,0.032 µg/mL,–,–,–
CC(C)S(=O)(=O)n1c(N)nc2ccc(/C(=N/O)c3ccccc3)cc21 [ENVIROXIME],890 ng/mL,–,–,–,–,–,–,–,–,–,–,–,–
C#C/C=C(\c1cc(F)cc(F)c1)c1ccc2nc(N)n(S(=O)(=O)C(C)C)c2c1,18000 ng/mL,32 µg/mL,0.17 µg/mL,0.18 µg/mL,0.12 µg/mL,0.14 µg/mL,0.12 µg/mL,0.26 µg/mL,0.23 µg/mL,0.19 µg/mL,–,–,–
C#C/C=C(/c1ccc2nc(N)n(S(=O)(=O)C(C)C)c2c1)c1cc(F)ccc1F,9300 ng/mL,63 µg/mL,0.11 µg/mL,0.079 µg/mL,0.096 µg/mL,0.1 µg/mL,0.032 µg/mL,0.099 µg/mL,0.1 µg/mL,0.069 µg/mL,–,–,–
CC#C/C=C(\c1cccc(F)c1)c1ccc2nc(N)n(S(=O)(=O)C(C)C)c2c1,640 ng/mL,3.1 µg/mL,0.26 µg/mL,0.28 µg/mL,0.14 µg/mL,0.19 µg/mL,0.12 µg/mL,0.09 µg/mL,0.36 µg/mL,0.33 µg/mL,–,–,–
C#C/C=C(\c1ccc(F)cc1)c1ccc2nc(N)n(S(=O)(=O)C(C)C)c2c1,9200 ng/mL,5.8 µg/mL,0.13 µg/mL,0.091 µg/mL,0.078 µg/mL,0.095 µg/mL,0.067 µg/mL,0.098 µg/mL,–,0.1 µg/mL,23%,0.062 µg/mL,–
C#C/C=C(\c1ccc(OC)cc1)c1ccc2nc(N)n(S(=O)(=O)C(C)C)c2c1,–,5.2 µg/mL,0.059 µg/mL,0.041 µg/mL,0.03 µg/mL,0.055 µg/mL,0.04 µg/mL,0.029 µg/mL,0.051 µg/mL,0.047 µg/mL,–,–,–
C#C/C=C(/c1ccc2nc(N)n(S(=O)(=O)C(C)C)c2c1)c1ccccc1F,9200 ng/mL,66 µg/mL,0.092 µg/mL,0.05 µg/mL,0.035 µg/mL,0.05 µg/mL,0.045 µg/mL,0.07 µg/mL,0.1 µg/mL,0.079 µg/mL,–,–,–
C/C=C(\c1ccccc1)c1ccc2nc(N)n(S(=O)(=O)C(C)C)c2c1,5100 ng/mL,–,–,–,–,–,–,–,–,–,–,–,–
C#C/C=C(\c1ccccc1)c1ccc2nc(N)n(S(=O)(=O)C(C)C)c2c1,–,11 µg/mL,0.094 µg/mL,0.065 µg/mL,0.033 µg/mL,0.1 µg/mL,0.037 µg/mL,0.039 µg/mL,0.089 µg/mL,0.037 µg/mL,–,–,–
C#C/C=C(\c1cccc(F)c1)c1ccc2nc(N)n(S(=O)(=O)C(C)C)c2c1,12000 ng/mL,5.3 µg/mL,0.06 µg/mL,0.069 µg/mL,0.027 µg/mL,0.032 µg/mL,0.037 µg/mL,0.057 µg/mL,0.046 µg/mL,0.085 µg/mL,–,–,–
CC(C)S(=O)(=O)n1c(N)nc2ccc(C(=O)c3cccc(F)c3)cc21,–,15.9 µg/mL,2.1 µg/mL,–,–,–,–,–,–,–,–,–,–
C#C/C=C(\c1ccccc1)c1cc2c(cc1F)nc(N)n2S(=O)(=O)C(C)C,16000 ng/mL,13 µg/mL,–,–,–,–,–,–,–,–,46%,–,1.5 µg/mL
C#C/C=C(\c1cccc(C(F)(F)F)c1)c1ccc2nc(N)n(S(=O)(=O)C(C)C)c2c1,4900 ng/mL,> 100 µg/mL,0.4 µg/mL,–,–,–,–,–,–,–,–,–,–
C#C/C=C(\c1ccc(C)cc1)c1ccc2nc(N)n(S(=O)(=O)C(C)C)c2c1,610 ng/mL,5.7 µg/mL,0.075 µg/mL,–,–,–,–,–,–,–,–,–,–
C#C/C=C(\c1cccc(F)c1)c1ccc2nc(N)n(S(=O)(=O)N(C)C)c2c1,8400 ng/mL,> 100 µg/mL,0.061 µg/mL,0.05 µg/mL,0.053 µg/mL,0.07 µg/mL,0.047 µg/mL,0.04 µg/mL,0.09 µg/mL,0.1 µg/mL,–,–,–
C#C/C=C(\c1ccc(F)c(F)c1)c1ccc2nc(N)n(S(=O)(=O)C(C)C)c2c1,2900 ng/mL,19 µg/mL,0.19 µg/mL,0.23 µg/mL,0.12 µg/mL,0.1 µg/mL,0.082 µg/mL,0.55 µg/mL,0.22 µg/mL,0.247 µg/mL,–,–,–
C#C/C=C(\c1cccc(Cl)c1)c1ccc2nc(N)n(S(=O)(=O)C(C)C)c2c1,18000 ng/mL,20 µg/mL,0.21 µg/mL,0.12 µg/mL,0.13 µg/mL,0.17 µg/mL,0.15 µg/mL,0.19 µg/mL,0.18 µg/mL,0.23 µg/mL,–,–,–
C#C/C=C(\c1ccc(OC(F)(F)F)cc1)c1ccc2nc(N)n(S(=O)(=O)C(C)C)c2c1,2000 ng/mL,18 µg/mL,0.55 µg/mL,0.35 µg/mL,0.26 µg/mL,0.7 µg/mL,0.27 µg/mL,0.22 µg/mL,0.5 µg/mL,0.22 µg/mL,–,–,–
